The source made the active and inactive calls. The calls are words filed in the database; no cut-off is given here.
Legend:
[1] = molecular target: Polymerase acidic protein (Influenza A virus (A/Puerto Rico/8/1934(H1N1))) (UniProt P03433); experiment: Inhibition of PA endonuclease at 1 uM; format: functional
In short: (§1)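 Recombinant His-tagged influenza A PA N-terminal endonuclease domain from E. coli, purified on Ni2+-agarose and then Q anion exchange, used at about 0.1 µM (0.35 µg/100 µl). Buffer at pH 7.3, 1 µg M13mp18 single-stranded circular DNA as substrate, compound at 1 or 10 µM. Digestion read by agarose electrophoresis with ethidium bromide staining. No-enzyme control included.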

[2] = molecular target: Polymerase acidic protein (Influenza A virus (A/Puerto Rico/8/1934(H1N1))) (UniProt P03433); experiment: Inhibition of PA endonuclease at 10 uM; format: functional; in short: as §1
[3] = molecular target: Polymerase acidic protein (Influenza A virus (A/Puerto Rico/8/1934(H1N1))) (UniProt P03433); experiment: Inhibition of Influenza Viral Focus Formation at 13 uM relative to control; format: functional, cell-based; settings: Canis lupus familiaris, MDCK
In short: (§2)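 MDCK cells infected with B/Malaysia/2506/2004 at m.o.i. 0.001, adsorbed 30 min at 37 °C, washed. Compound (50, 12.5 or 3.1 µM, DMSO vehicle) added in growth medium, no pre-incubation. Supernatant sampled daily over 3 days at 37°C. Each sample titrated 10-fold on fresh MDCK, ethanol-fixed after 1 day. Foci stained with anti-NP serum and the PAP/DAB method, then counted as FFU/ml.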

[4] = molecular target: Polymerase acidic protein (Influenza A virus (A/Puerto Rico/8/1934(H1N1))) (UniProt P03433); experiment: Inhibition of Influenza Viral Focus Formation at 50 uM relative to control; format: functional, cell-based; settings: Canis lupus familiaris, MDCK; in short: as §2
[5] = (§3) Inhibition of Influenza Replication; format: functional, Canis lupus familiaris, MDCK
In short: (§4)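 MDCK monolayers (MEM, 10% FBS, 37 °C). Compounds at 6.25–50 µM, DMSO vehicle, premixed 30 min at 37°C with TCID50 of A/Hiroshima/52/2006 (H3N2), A/Solomon/3/2006 (H1N1) or B/Malaysia/2506/2004, then added to PBS-washed cells. Incubated 4 days at 34°C, 5% CO2. Cells fixed in 10% formaldehyde; surviving cells stained with naphthol blue black.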

[6] = as §3; format: functional, Canis lupus familiaris, MDCK; in short: as §4; remark: listed apart in the source
[7] = as §3; format: functional, Canis lupus familiaris, MDCK; in short: as §4; remark: listed apart in the source

SMILES	inhibition [1]	inhibition [2]	inhibition [3]	inhibition [4]	Inhibition [5]	Inhibition [6]	Inhibition [7]
COC1=CC(=O)O[C@@H](/C=C/c2ccccc2)C1	inactive	inactive	–	–	–	–	–
COc1c2ccoc2c(OCC=C(C)C)c2oc(=O)ccc12	inactive	inactive	–	–	–	–	–
COC(=O)c1[nH]c(C(=O)OC)c(-c2c[nH]c3ccc(O)cc23)c1-c1c[nH]c2ccccc12	inactive	inactive	–	–	–	–	–
COc1ccc2ccc(=O)oc2c1CC=C(C)C	inactive	inactive	–	–	–	–	–
CC(C)=CCOc1c2ccoc2cc2oc(=O)ccc12	inactive	inactive	–	–	–	–	–
COc1cc(C)cc(C(=O)c2cc(O)cc(OC)c2CO)c1O	inactive	inactive	–	–	–	–	–
Oc1ccc2cc1Oc1ccc(cc1)CCc1cccc(c1)Oc1c(O)cccc1CC2	inactive	inactive	–	–	–	–	–
COc1cc2c(cc1O)-c1ccc(O)cc1CCc1cc(O)c(O)c(c1)Oc1ccc(cc1)CC2	inactive	Active	-4.66%	5.11%	–	–	–
Oc1ccc2cc1Oc1ccc(cc1)CCc1cccc(O)c1Oc1cccc(c1)CC2	inactive	inactive	–	–	–	–	–
C/C=C(\C)C(=O)CC1C2=CC(=O)[C@](C)(OC(C)=O)C(=O)C2=COC12OC(C)CCC2O (stereo partly specified)	inactive	inactive	–	–	–	–	–
COc1c2ccoc2c(OC)c2oc(=O)ccc12	inactive	inactive	–	–	–	–	–
CC(C)[C@@H](C)/C=C/[C@@H](C)[C@H]1CCC2=C3C=CC4=CCCC[C@]4(C)[C@H]3CC[C@@]21C	inactive	inactive	–	–	–	–	–
CC(C)=CCOc1c2occc2cc2ccc(=O)oc12	inactive	inactive	–	–	–	–	–
COc1ccc2c(c1)CCc1ccc(cc1)Oc1cc(ccc1O)CCc1ccc-2c(O)c1	inactive	inactive	-3.59%	5.56%	–	–	–
COc1c2occc2cc2ccc(=O)oc12	inactive	inactive	–	–	–	–	–
COc1cccc2c1Oc1cccc(c1)CCc1cc(OC)c(OC)c(c1)Oc1ccc(cc1)CC2	inactive	inactive	-2.75%	5.78%	–	–	–
C=CCc1ccc(O)c(-c2ccc(O)c(CC=C)c2)c1	inactive	inactive	–	–	–	–	–

SMILES	inhibition [1]	inhibition [2]	inhibition [3]	inhibition [4]	Inhibition [5]	Inhibition [6]	Inhibition [7]
C[C@H]1OC(=O)C=C[C@@H]1O	inactive	inactive	–	–	–	–	–
C=CCc1ccc(O)c(-c2cc(CC=C)ccc2O)c1	inactive	inactive	–	–	–	–	–
COC1=CC(=O)O[C@@H](/C=C/c2ccc3c(c2)OCO3)C1	inactive	inactive	–	–	–	–	–
COC1Cc2cccc(c2)Oc2c(O)cccc2CCc2ccc(cc2)Oc2cc1cc(O)c2O (stereo unspecified) [MARCHANTIN E]	inactive	Active	2.96%	4.44%	50 µM	25 µM	50 µM
COc1ccc(/C=C/c2cc(OC)cc(=O)o2)cc1	inactive	inactive	–	–	–	–	–
COc1cc(/C=C/c2ccccc2)oc(=O)c1	inactive	inactive	–	–	–	–	–
CC1(C)OC1COc1c2occc2cc2ccc(=O)oc12 (stereo unspecified)	inactive	inactive	–	–	–	–	–
COC(=O)c1[nH]c(C(=O)OC)c(-c2c[nH]c3ccc(O)cc23)c1-c1c[nH]c2ccc(O)cc12	inactive	inactive	–	–	–	–	–
COc1c2ccoc2cc2oc(=O)ccc12	inactive	inactive	–	–	–	–	–
Oc1cccc(CCc2ccc(Oc3cc(CCc4cccc(O)c4)cc(O)c3O)cc2)c1 [PERROTETTIN F]	inactive	Active	–	–	–	50 µM	–
COc1cccc2c(-c3ccc(O)c4c(OC)cccc34)ccc(O)c12	inactive	inactive	–	–	–	–	–
Oc1ccc2c(c1)CCc1ccc(O)c(c1)Oc1ccc(cc1)CCc1cccc(c1)O2	inactive	inactive	–	–	–	–	–
Oc1cc2cc(c1O)Oc1ccc(cc1)CCc1ccc(O)c(O)c1Oc1cccc(c1)CC2	inactive	Active	–	–	–	–	–
COC1=CC(=O)O[C@@H](CCc2ccccc2)C1	inactive	inactive	–	–	–	–	–
Oc1cc2cc(c1O)Oc1ccc(cc1)CCc1cccc(O)c1Oc1cccc(c1)CC2 [MARCHANTIN A]	inactive	Active	2.33%	10.2%	–	50 µM	–
COc1cc(O)cc(C(=O)c2cc(C)cc(OC)c2OC)c1CO	inactive	inactive	–	–	–	–	–

Source: ChEMBL document CHEMBL2040545, “Anti-influenza activity of marchantins, macrocyclic bisbibenzyls contained in liverworts” (2011)
